In ChEMBL document CHEMBL3994636, “New tools in nucleoside toolbox of tick-borne encephalitis virus reproduction inhibitors” (Bioorg Med Chem Lett, 2017):
The source made the active and inactive calls. The calls are words filed in the database; no cut-off is given here.

How the values were obtained:
[1] = test system: Tick-borne encephalitis virus; assay: Antiviral activity against […] Absettarov infected in PEK cells assessed as inhibition of viral reproduction at 50 uM preincubated with virus for 1 hr followed by addition to PEK cells measured after 1 hr by gentian violet staining based plaque reduction assay relative to control; assay type: functional
[2] = test system: Tick-borne encephalitis virus; assay: Antiviral activity against […] Absettarov infected in PEK cells assessed as inhibition of viral reproduction preincubated with virus for 1 hr followed by addition to PEK cells measured after 1 hr by gentian violet staining based plaque reduction assay; assay type: functional, cell-based
[3] = Cytotoxicity against PEK cells after 24 hrs; assay type: cell-based, Sus scrofa; conditions: pig
In short: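 PEK (porcine embryo kidney) cells were exposed to compound at 50 μM for 24 h and examined for cytotoxicity.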

[4] = Cytotoxicity against PEK cells after 7 days; assay type: cell-based, Sus scrofa; conditions: pig

Compound: OC[C@H]1O[C@@H](n2cnc3c(NC4CCCCC4)ncnc32)[C@H](O)[C@@H]1O
- inhibition [1]: inactive
- EC50 [2]: > 50 µM

Compound: O=C(Nc1nc2c(ncn2[C@@H]2O[C@H](CO)[C@@H](O)[C@H]2O)c(=O)[nH]1)c1ccccc1
- inhibition [1]: inactive
- EC50 [2]: > 50 µM

Compound: OC[C@H]1O[C@@H](n2cnc3c(NCc4ccccc4)ncnc32)[C@H](O)[C@@H]1O [N6-BENZYLADENOSINE]
- inhibition [1]: inactive
- EC50 [2]: > 50 µM
- CC50 at 24 h [3]: > 50 µM
- CC50 at 168 h [4]: > 50 µM

Compound: c1ccc(CNc2ncnc3nc[nH]c23)cc1 [6-BENZYLAMINOPURINE]
- CC50 at 24 h [3]: > 50 µM
- CC50 at 168 h [4]: > 50 µM

Compound: OC/C=C\CNc1ncnc2c1ncn2[C@@H]1O[C@H](CO)[C@@H](O)[C@H]1O
- inhibition [1]: inactive
- EC50 [2]: > 50 µM

Compound: OC[C@H]1O[C@@H](n2cnc3c(NCc4c5ccccc5cc5ccccc45)ncnc32)[C@H](O)[C@@H]1O
- inhibition at 50 µM [1]: 50%
- EC50 [2]: 15 µM
- CC50 at 24 h [3]: > 50 µM
- CC50 at 168 h [4]: > 50 µM

Compound: C[C@@]1(O)[C@@H](CO)O[C@@H](n2cnc3c(=O)[nH]c(N)nc32)[C@@H]1O
- inhibition [1]: inactive
- EC50 [2]: > 50 µM

Compound: CC(C)C(=O)Nc1nc2c(ncn2[C@@H]2O[C@H](CO)[C@@H](O)[C@H]2O)c(=O)[nH]1
- inhibition [1]: inactive
- EC50 [2]: > 50 µM

Compound: c1ccc(CNc2ncnc3[nH]cnc23)cc1 [6-BENZYLAMINOPURINE]
- inhibition [1]: inactive
- EC50 [2]: > 50 µM

Compound: Cc1cn([C@@H]2O[C@H](CO)[C@@](C)(O)[C@H]2O)c(=O)[nH]c1=O
- inhibition [1]: inactive
- EC50 [2]: > 50 µM

Compound: O[C@@H]1[C@H](O)[C@@H](COC(c2ccccc2)(c2ccccc2)c2ccccc2)O[C@H]1n1cnc2c(NCc3ccccc3)ncnc21
- inhibition at 50 µM [1]: 50%
- EC50 [2]: 2 µM
- CC50 at 24 h [3]: > 50 µM
- CC50 at 168 h [4]: 9 µM

Compound: OC[C@H]1O[C@@H](n2cnc3c(NC(c4ccccc4)(c4ccccc4)c4ccccc4)ncnc32)[C@H](O)[C@@H]1O
- inhibition [1]: inactive
- EC50 [2]: > 50 µM

Compound: OC[C@H]1O[C@@H](n2cnc3c(NCc4ccco4)ncnc32)[C@H](O)[C@@H]1O [KINETIN RIBOSIDE]
- inhibition [1]: inactive
- EC50 [2]: > 50 µM

Compound: CC(C)=CCNc1ncnc2c1ncn2[C@@H]1O[C@H](CO)[C@@H](O)[C@H]1O [RIBOPRINE]
- inhibition [1]: inactive
- EC50 [2]: > 50 µM

Compound: Cn1cnc2c(ncn2[C@@H]2O[C@H](CO)[C@@H](O)[C@H]2O)c1=N
- inhibition [1]: inactive
- EC50 [2]: > 50 µM

Compound: C#CCNc1ncnc2c1ncn2[C@@H]1O[C@H](CO)[C@@H](O)[C@H]1O
- inhibition [1]: inactive
- EC50 [2]: > 50 µM

Compound: CC(C)=CCC/C(C)=C\CNc1ncnc2c1ncn2[C@@H]1O[C@H](CO)[C@@H](O)[C@H]1O
- inhibition [1]: inactive
- EC50 [2]: > 50 µM

Compound: CNc1ncnc2c1ncn2[C@@H]1O[C@H](CO)[C@@H](O)[C@H]1O
- inhibition [1]: inactive
- EC50 [2]: > 50 µM

Compound: CC1(C)[C@H]2CC=C(CNc3ncnc4c3ncn4[C@@H]3O[C@H](CO)[C@@H](O)[C@H]3O)[C@@H]1C2
- inhibition [1]: inactive
- EC50 [2]: > 50 µM

Compound: CC(C)(C)[Si](C)(C)OC[C@H]1O[C@@H](n2cnc3c(NCc4ccccc4)ncnc32)[C@H](O)[C@@H]1O
- inhibition at 50 µM [1]: 50%
- EC50 [2]: 20 µM
- CC50 at 24 h [3]: > 50 µM
- CC50 at 168 h [4]: > 50 µM

Compound: O=C(Nc1ccn(C2O[C@H](CO)[C@@H](O)[C@H]2O)c(=O)n1)c1ccccc1 (stereo partly specified)
- inhibition [1]: inactive
- EC50 [2]: > 50 µM

Compound: C[C@@]1(O)[C@@H](CO)O[C@@H](n2ccc(=O)[nH]c2=O)[C@@H]1O
- inhibition [1]: inactive
- EC50 [2]: > 50 µM

Compound: OC[C@H]1O[C@@H](n2cnc3c(NCc4ccc5ccc6cccc7ccc4c5c67)ncnc32)[C@H](O)[C@@H]1O
- inhibition at 50 µM [1]: 50%
- EC50 [2]: 6 µM
- CC50 at 24 h [3]: > 50 µM
- CC50 at 168 h [4]: 9 µM

Compound: CC(C)=CCC/C(C)=C/CNc1ncnc2c1ncn2[C@@H]1O[C@H](CO)[C@@H](O)[C@H]1O
- inhibition [1]: inactive
- EC50 [2]: > 50 µM

Compound: C=C(C)[C@@H]1CC=C(CNc2ncnc3c2ncn3[C@@H]2O[C@H](CO)[C@@H](O)[C@H]2O)CC1
- inhibition [1]: inactive
- EC50 [2]: > 50 µM

Compound: OC[C@H]1O[C@@H](n2cnc3c(NCc4ccc5ccccc5c4)ncnc32)[C@H](O)[C@@H]1O
- inhibition [1]: inactive
- EC50 [2]: > 50 µM

Compound: CC(C)[Si](OC[C@H]1O[C@@H](n2cnc3c(NCc4ccccc4)ncnc32)[C@H](O)[C@@H]1O)(C(C)C)C(C)C
- inhibition at 50 µM [1]: 50%
- EC50 [2]: 5 µM
- CC50 at 24 h [3]: > 50 µM
- CC50 at 168 h [4]: > 50 µM

Compound: C[C@@]1(O)[C@@H](CO)O[C@@H](n2ccc(N)nc2=O)[C@@H]1O
- inhibition [1]: inactive
- EC50 [2]: > 50 µM

Compound: OC[C@H]1O[C@@H](n2cnc3c(NC/C=C/c4ccccc4)ncnc32)[C@H](O)[C@@H]1O
- inhibition [1]: inactive
- EC50 [2]: > 50 µM

Compound: OC[C@H]1O[C@@H](n2cnc3c(NCC#Cc4ccccc4)ncnc32)[C@H](O)[C@@H]1O
- inhibition [1]: inactive
- EC50 [2]: > 48 µM

Compound: C=CCC#CCNc1ncnc2c1ncn2[C@@H]1O[C@H](CO)[C@@H](O)[C@H]1O
- inhibition [1]: inactive
- EC50 [2]: > 50 µM

Compound: C[n+]1cn([C@@H]2O[C@H](CO)[C@@H](O)[C@H]2O)c2nc(N)nc([O-])c21
- inhibition [1]: inactive
- EC50 [2]: > 50 µM
